pKi: −log10 of the molar value.
Tests used:
[1] = target: T1, Gamma-aminobutyric acid receptor subunit alpha-5 (Homo sapiens) (UniProt P31644); assay: Selectivity for GABA-A receptor alpha-5 subunit binding over alpha-1,2,3 when co-expressed with beta-3 and gamma-2
T1 sequence (whole entry): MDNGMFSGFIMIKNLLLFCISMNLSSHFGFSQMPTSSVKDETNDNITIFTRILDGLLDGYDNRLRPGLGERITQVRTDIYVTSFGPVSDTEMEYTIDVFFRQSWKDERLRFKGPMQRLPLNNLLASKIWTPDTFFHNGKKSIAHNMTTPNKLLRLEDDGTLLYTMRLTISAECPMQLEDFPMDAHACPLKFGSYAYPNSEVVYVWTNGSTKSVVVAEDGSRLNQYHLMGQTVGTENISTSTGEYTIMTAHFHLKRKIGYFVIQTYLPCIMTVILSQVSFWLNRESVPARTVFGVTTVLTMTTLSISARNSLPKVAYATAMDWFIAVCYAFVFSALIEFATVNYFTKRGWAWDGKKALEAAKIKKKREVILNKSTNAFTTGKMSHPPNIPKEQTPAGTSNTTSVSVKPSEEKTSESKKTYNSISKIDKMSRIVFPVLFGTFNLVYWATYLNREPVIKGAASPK
Outline: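 Ratio of binding affinity for α5 over α1, α2 and α3. Each affinity comes from [³H]Ro15-1788 displacement at recombinant human receptors, with Ki as the geometric mean of three independent determinations.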

[2] = target: T2, GABA-A receptor; alpha-1/beta-3/gamma-2 (Homo sapiens, UniProt P14867+P18507+P28472); assay: Displacement of [3H]- Ro 15-1788 binding from human GABA-A receptor alpha-1-beta-3-gamma-2 subunits; type: protein-complex assay
T2 sequence (P14867 whole entry): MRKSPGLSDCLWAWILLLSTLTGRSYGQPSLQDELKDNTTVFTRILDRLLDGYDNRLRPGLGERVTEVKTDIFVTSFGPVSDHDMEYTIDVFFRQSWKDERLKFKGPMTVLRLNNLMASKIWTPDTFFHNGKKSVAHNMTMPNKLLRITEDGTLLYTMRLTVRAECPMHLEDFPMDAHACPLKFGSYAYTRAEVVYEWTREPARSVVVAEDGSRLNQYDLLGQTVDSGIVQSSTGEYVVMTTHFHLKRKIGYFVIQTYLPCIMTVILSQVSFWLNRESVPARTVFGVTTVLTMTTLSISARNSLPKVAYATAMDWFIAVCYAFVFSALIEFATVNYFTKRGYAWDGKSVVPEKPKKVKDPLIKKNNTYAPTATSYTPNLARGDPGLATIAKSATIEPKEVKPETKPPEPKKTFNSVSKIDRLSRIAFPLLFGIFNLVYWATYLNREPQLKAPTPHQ
T2 sequence (P18507 whole entry): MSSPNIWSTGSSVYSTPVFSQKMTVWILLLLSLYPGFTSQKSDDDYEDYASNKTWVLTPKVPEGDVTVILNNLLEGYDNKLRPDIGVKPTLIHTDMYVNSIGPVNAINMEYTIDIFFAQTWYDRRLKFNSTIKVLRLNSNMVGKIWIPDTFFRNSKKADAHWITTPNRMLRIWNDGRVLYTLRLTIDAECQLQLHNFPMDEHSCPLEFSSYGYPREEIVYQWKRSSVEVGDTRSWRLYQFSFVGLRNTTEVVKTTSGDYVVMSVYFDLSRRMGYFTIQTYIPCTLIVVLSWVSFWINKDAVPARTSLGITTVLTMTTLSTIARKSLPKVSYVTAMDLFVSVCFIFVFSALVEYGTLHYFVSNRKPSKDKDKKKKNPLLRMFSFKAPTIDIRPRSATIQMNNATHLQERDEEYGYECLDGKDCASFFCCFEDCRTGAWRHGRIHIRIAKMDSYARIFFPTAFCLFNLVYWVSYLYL
T2 sequence (P28472 whole entry): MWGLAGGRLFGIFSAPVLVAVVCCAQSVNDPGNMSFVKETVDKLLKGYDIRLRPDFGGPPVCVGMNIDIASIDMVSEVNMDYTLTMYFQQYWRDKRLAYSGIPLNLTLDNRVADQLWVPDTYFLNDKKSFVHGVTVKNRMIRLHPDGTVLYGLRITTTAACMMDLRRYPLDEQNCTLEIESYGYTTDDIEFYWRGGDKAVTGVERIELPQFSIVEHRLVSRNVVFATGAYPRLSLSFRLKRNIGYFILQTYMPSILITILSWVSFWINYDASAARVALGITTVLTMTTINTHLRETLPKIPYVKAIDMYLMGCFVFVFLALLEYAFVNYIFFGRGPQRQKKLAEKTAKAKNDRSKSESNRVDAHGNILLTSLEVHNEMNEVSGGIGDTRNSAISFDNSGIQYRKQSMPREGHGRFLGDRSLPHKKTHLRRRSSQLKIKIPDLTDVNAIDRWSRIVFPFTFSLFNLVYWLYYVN
Outline: (§1)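 Radioligand displacement of [³H]Ro15-1788 from recombinant human GABA-A receptor subtypes. Ki values are the geometric mean ± SEM of three independent determinations.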

[3] = target: T3, GABA-A receptor; alpha-3/beta-3/gamma-2 (Homo sapiens, UniProt P18507+P28472+P34903); assay: Displacement of [3H]- Ro 15-1788 binding from human GABA-A receptor alpha-3-beta-3-gamma-2 subunits; type: protein-complex assay; outline: as §1
T3 sequence (P18507 whole entry): T2 sequence (P18507 whole entry)
T3 sequence (P28472 whole entry): T2 sequence (P28472 whole entry)
T3 sequence (P34903 whole entry): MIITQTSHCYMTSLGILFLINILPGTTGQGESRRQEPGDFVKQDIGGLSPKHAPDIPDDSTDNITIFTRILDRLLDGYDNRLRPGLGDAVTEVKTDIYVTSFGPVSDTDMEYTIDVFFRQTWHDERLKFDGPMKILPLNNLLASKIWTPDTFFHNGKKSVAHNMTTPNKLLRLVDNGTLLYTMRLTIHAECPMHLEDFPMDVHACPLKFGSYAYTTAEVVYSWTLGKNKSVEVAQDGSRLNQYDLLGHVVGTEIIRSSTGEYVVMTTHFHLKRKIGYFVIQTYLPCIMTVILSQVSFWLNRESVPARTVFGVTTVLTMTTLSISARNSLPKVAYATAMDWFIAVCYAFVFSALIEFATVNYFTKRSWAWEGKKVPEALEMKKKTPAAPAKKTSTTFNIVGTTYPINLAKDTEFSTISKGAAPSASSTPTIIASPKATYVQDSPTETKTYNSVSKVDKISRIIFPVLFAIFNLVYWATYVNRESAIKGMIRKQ

[4] = target: T4, GABA-A receptor; alpha-5/beta-3/gamma-2 (Homo sapiens) (UniProt P18507+P28472+P31644); assay: Percentage modulation of GABA EC20 against human GABA-A receptor alpha-5-beta-3-gamma-2 subunits expressed in Xenopus laevis oocytes; type: cell-based; conditions: Oocyte
[5] = target: T5, GABA-A receptor; alpha-2/beta-3/gamma-2 (Homo sapiens, UniProt P18507+P28472+P47869); assay: Displacement of [3H]- Ro 15-1788 binding from human GABA-A receptor alpha-2-beta-3-gamma-2 subunits; type: protein-complex assay; outline: as §1
T5 sequence (P18507 whole entry): T2 sequence (P18507 whole entry)
T5 sequence (P28472 whole entry): T2 sequence (P28472 whole entry)
T5 sequence (P47869 whole entry): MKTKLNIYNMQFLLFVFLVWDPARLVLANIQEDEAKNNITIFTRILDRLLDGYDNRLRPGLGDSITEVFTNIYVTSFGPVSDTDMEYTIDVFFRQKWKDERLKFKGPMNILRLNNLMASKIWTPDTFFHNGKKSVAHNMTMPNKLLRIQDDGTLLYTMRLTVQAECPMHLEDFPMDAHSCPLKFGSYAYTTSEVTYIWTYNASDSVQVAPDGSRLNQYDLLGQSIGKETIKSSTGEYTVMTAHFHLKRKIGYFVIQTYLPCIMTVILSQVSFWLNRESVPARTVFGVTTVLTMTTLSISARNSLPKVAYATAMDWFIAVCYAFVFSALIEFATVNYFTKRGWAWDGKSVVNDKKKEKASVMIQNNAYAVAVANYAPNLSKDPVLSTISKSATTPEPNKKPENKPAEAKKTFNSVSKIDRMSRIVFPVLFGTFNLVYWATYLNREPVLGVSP

[6] = target: T6, GABA-A receptor; alpha-5/beta-3/gamma-2 (Homo sapiens, UniProt P18507+P28472+P31644); assay: Displacement of [3H]- Ro 15-1788 binding from human GABA-A receptor alpha-5-beta-3-gamma-2 subunits; type: protein-complex assay; outline: as §1
T6 sequence (P18507 whole entry): T2 sequence (P18507 whole entry)
T6 sequence (P28472 whole entry): T2 sequence (P28472 whole entry)
T6 sequence (P31644 whole entry): T1 sequence (whole entry)

[7] = target: GABA-A receptor; alpha-1/beta-3/gamma-2 (Homo sapiens) (UniProt P14867+P18507+P28472); assay: Maximum modulation relative to GABA EC20 against human GABA-A receptor alpha-1-beta-3-gamma-2 subunits expressed in mammalian fibroblast L(tk-) cells; type: cell-based
Outline: (§2)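 Whole-cell patch-clamp recording from mammalian fibroblast L(tk-) cells stably expressing GABA-A αxβ3γ2 (x = 1, 2, 3 or 5). Compound modulation of a submaximal (EC20) GABA current was recorded. Maximum modulation came from individually fitted concentration-response curves, at least five per value, given as mean ± SEM.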

[8] = target: GABA-A receptor; alpha-3/beta-3/gamma-2 (Homo sapiens) (UniProt P18507+P28472+P34903); assay: Maximum modulation relative to GABA EC20 against human GABA-A receptor alpha-3-beta-3-gamma-2 subunits expressed in mammalian fibroblast L(tk-) cells; type: cell-based; outline: as §2
[9] = target: GABA-A receptor; alpha-2/beta-3/gamma-2 (Homo sapiens) (UniProt P18507+P28472+P47869); assay: Maximum modulation relative to GABA EC20 against human GABA-A receptor alpha-2-beta-3-gamma-2 subunits expressed in mammalian fibroblast L(tk-) cells; type: cell-based; outline: as §2
[10] = target: T4, GABA-A receptor; alpha-5/beta-3/gamma-2 (Homo sapiens); assay: Maximum modulation relative to GABA EC20 against human GABA-A receptor alpha-5-beta-3-gamma-2 subunits expressed in mammalian fibroblast L(tk-) cells; type: cell-based; outline: as §2

| Structure (SMILES) | Selectivity [1] | pKi [2] | pKi [3] | Efficacy [4] [%] | pKi [5] | pKi [6] | Efficacy [7] [%] | Efficacy [8] [%] | Efficacy [9] [%] | Efficacy [10] [%] |
| --- | --- | --- | --- | --- | --- | --- | --- | --- | --- | --- |
| CC1(C)CC(=O)c2c(SSc3nccs3)sc(-c3cc[nH]n3)c2C1 | 3 | 8.37 | 7.32 | -7 | 7.72 | 8.85 | – | – | – | – |
| CC(C)Sc1sc(-c2cc[nH]n2)c2c1C(=O)CC(C)(C)C2 | 6 | 8.30 | 8.15 | – | 7.92 | 8.70 | – | – | – | – |
| CC1(C)CC(=O)c2c(SCCO)sc(-c3cc[nH]n3)c2C1 | 11 | 7.51 | 7.62 | – | 7.68 | 8.54 | – | – | – | – |
| CCc1c(C(=O)OC)ncc2[nH]c3cc(OC)c(OC)cc3c12 | 3 | 8.00 | 8.12 | -34 | 7.89 | 8.66 | -71 | -62 | -53 | -57 |
| CSc1sc(-c2cccnc2)c2c1C(=O)CC(C)(C)C2 | 28 | 6.78 | 7.48 | -40 | 7.51 | 8.24 | – | – | – | – |
| CC1(C)CC(=O)c2c(SCCO)sc(-c3ccccn3)c2C1 | 20 | 8.44 | 8.00 | -39 | 8.28 | 9.30 | – | – | – | – |
| CSc1sc(-c2nccs2)c2c1C(=O)CC(C)(C)C2 | 28 | 7.21 | 7.33 | -24 | 7.36 | 8.66 | – | – | – | – |
| CCSc1sc(-c2cc[nH]n2)c2c1C(=O)CC(C)(C)C2 | 10 | 7.92 | 7.80 | – | 7.80 | 8.80 | – | – | – | – |
| CSc1sc(-c2cc[nH]n2)c2c1C(=O)CC(C)(C)C2 | 13 | 7.18 | 7.68 | -3 | 7.25 | 8.28 | – | – | – | – |
| CSc1sc(-c2ccccn2)c2c1C(=O)CC(C)(C)C2 | 26 | 7.35 | 7.60 | -31 | 7.59 | 8.77 | – | – | – | – |
| CC1(C)CC(=O)c2c(SCCO)sc(-c3nccs3)c2C1 | 13 | 7.70 | 7.70 | -38 | 7.80 | 8.80 | -21 | -3 | -1 | -51 |
| CSc1sc(-c2ccncc2)c2c1C(=O)CC(C)(C)C2 | 19 | 6.76 | 7.46 | -20 | 7.37 | 8.04 | – | – | – | – |

Reference: ChEMBL document CHEMBL1135580, “6,7-Dihydro-2-benzothiophen-4(5H)-ones: a novel class of GABA-A alpha5 receptor inverse agonists” (J Med Chem, 2002)
